In ChEMBL document CHEMBL4725355, “Design, Synthesis, and Preclinical Evaluation of 3-Methyl-6-(5-thiophenyl)-1,3-dihydro-imidazo[4,5-b]pyridin-2-ones as Selective GluN2B Negative Allosteric Modulators for the Treatment of Mood Disorders” (J Med Chem, 2020):

Columns and labels:
[1] = Volume of distribution at steady state in mouse at 0.5 mg/kg, iv by LC-MS/MS analysis; assay type: ADME, organism-based; details: in vivo, read-out: Vdss
[2] = Protein binding in rat plasma assessed as unbound fraction at 0.5 uM after 6 hrs by equilibrium dialysis method; assay type: ADME, cell-free
[3] = Half life in dog at 0.5 mg/kg, po by LC-MS/MS analysis; assay type: ADME, organism-based, Canis lupus familiaris; details: in vivo
[4] = Cmax in Sprague-Dawley rat at 1000 mg/kg, po administered via gavage after 24 hrs using HPMC formulation by LC-MS/MS analysis; assay type: ADME, organism-based; design: route oral, dose 1000 mg/kg, time 24 hrs; details: in vivo
In short: (§1)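 Single oral gavage dose to male Sprague Dawley rats, 3 per dose level. Vehicles were a standard suspension in 5% HPMC (125, 250, 500 or 1000 mg/kg) or a nanosuspension (API:polymer 4:1), with stock diluted in vehicle on the day of dosing (100, 250 or 500 mg/kg). Blood was sampled at time points from 0.5 to 24 h.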

[5] = Clearance in Sprague-Dawley rat at 0.5 mg/kg, iv using 1:1 PEG-400/water formulation by LC-MS/MS analysis; assay type: ADME, organism-based; details: in vivo
In short: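 Rat IV/PO PK at 0.5 mg/kg IV and 2.5 mg/kg PO, dosed in 1:1 PEG400/water, n=3.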

[6] = Tmax in Sprague-Dawley rat at 250 mg/kg, po administered via gavage after 24 hrs using HPMC formulation by LC-MS/MS analysis; assay type: ADME, organism-based; details: in vivo
In short: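 Single oral gavage of a 5% HPMC suspension at 125, 250, 500 or 1000 mg/kg to male Sprague Dawley rats, 3 per group. Plasma was sampled at 6 time points from 0.5 to 24 h.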

[7] = Half life in Sprague-Dawley rat at 2.5 mg/kg, po by LC-MS/MS analysis; assay type: ADME, organism-based; details: in vivo
Cytochrome P450 2C8 = molecular target: T1, Cytochrome P450 2C8 (Homo sapiens, UniProt P10632); test: Inhibition of CYP2C8 in human liver microsomes using amodiaquine as substrate measured after 15 mins by LC-MS/MS analysis; assay type: ADME
T1 sequence (P10632 whole entry): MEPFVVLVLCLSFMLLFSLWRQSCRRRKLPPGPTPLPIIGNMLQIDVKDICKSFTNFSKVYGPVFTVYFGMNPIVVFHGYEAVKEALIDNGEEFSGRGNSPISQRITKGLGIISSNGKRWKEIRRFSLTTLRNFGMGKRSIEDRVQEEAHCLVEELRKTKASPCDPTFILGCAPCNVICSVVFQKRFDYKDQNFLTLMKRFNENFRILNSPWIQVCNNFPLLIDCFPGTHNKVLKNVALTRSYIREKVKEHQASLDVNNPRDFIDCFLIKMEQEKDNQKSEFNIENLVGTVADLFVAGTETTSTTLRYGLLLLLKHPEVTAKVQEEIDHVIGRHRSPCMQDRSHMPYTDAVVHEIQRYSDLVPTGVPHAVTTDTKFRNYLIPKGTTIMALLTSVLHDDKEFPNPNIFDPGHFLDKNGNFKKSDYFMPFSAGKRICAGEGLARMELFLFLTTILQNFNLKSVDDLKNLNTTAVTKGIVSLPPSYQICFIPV
In short: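 Human liver microsomes incubated with isoform-specific probe substrates and the test compound at concentrations up to 20 µM. IC50 derived from inhibition of metabolite formation; mean of two independent experiments, with known specific inhibitors as positive controls.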

[8] = Solubility of compound in 20% hydroxypropyl-beta-cyclodextrin; assay type: physicochemical
In short: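 Solubility of the compound assessed in dosing excipients, including 30% SBE-β-CD, 50% PEG-400 and 20% HP-β-CD. The aim was a solution usable for rat dosing; the 20% HP-β-CD formulation was checked for a 0.1 mg/mL solution to support a 0.5 mg/kg dose.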

[9] = Tmax in Sprague-Dawley rat at 2.5 mg/kg, po by LC-MS/MS analysis; assay type: ADME, organism-based; details: in vivo
[10] = Volume of distribution at steady state in Sprague-Dawley rat at 0.5 mg/kg, iv by LC-MS/MS analysis; assay type: ADME, organism-based; details: in vivo, read-out: Vdss
In short: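 Rat PK at 0.5 mg/kg i.v. and 2.5 mg/kg p.o., vehicle 20% HP-β-CD. n=3, values given as mean ± SD.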

[11] = Negative allosteric modulation of human GluN1a/GluN2B receptor expressed in CHO cells assessed as inhibition of glutamate and glycine-induced calcium flux preincubated for 5 mins followed by glutamate and glycine addition and measured after 5 mins by calcium 5 dye based FLIPR assay; assay type: cell-based
In short: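 Tet-On CHO T-Rex cells expressing hGluN1a with GluN2A, 2B, 2C or 2D, plated at 20,000 cells/well and induced 24 h before the assay in the presence of ketamine. Cells loaded 1 h at room temperature with Calcium 5 dye, pH 7.4 HEPES buffer. Compound added 5 min, then glutamate (~EC80) plus 10 µM glycine for 5 min; FLIPR fluorescence normalized to control wells. Three independent runs in duplicate (two for some).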

[12] = Ratio of Cmax in Sprague-Dawley rat at 500 mg/kg, po administered via gavage after 24 hrs using HPMC formulation by LC-MS/MS analysis to EC70 for ex vivo receptor occupancy at GluN2B in po dosed Sprague-Dawley rat assessed as 3-[3H] 1-(azetidin-1-yl)-2-[6-(4-fluoro-3-methyl-phenyl)pyrrolo[3,2-b]pyridin-1-yl]-ethanone labelling; assay type: ADME, organism-based
[13] = Drug level in Sprague-Dawley rat brain cerebellum at 0.03 mg/kg, iv after 120 min by LC-MS/MS analysis; assay type: ADME, organism-based; details: read-out: Drug uptake
In short: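 Rats (n=3 per group) received a single IV dose of 0.03 mg/kg in 50% (w/v) PEG/water at pH 7.4 and were sacrificed at 5, 10, 30, 60 and 120 min. Cerebellum, cortex, striatum and hippocampus were weighed, homogenized and analyzed by LC-MS/MS, with levels normalized to tissue weight.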

[14] = Tmax in mouse at 2.5 mg/kg, po by LC-MS/MS analysis; assay type: ADME, organism-based; details: in vivo
[15] = AUC (0 to 24 hrs) in Sprague-Dawley rat at 100 mg/kg, po administered via gavage after 24 hrs using nanosuspension formulation by LC-MS/MS analysis; assay type: ADME, organism-based; design: route oral, dose 100 mg/kg, time <=24; details: in vivo; in short: as §1
[16] = AUC (0 to 24 hrs) in Sprague-Dawley rat at 1000 mg/kg, po administered via gavage after 24 hrs using HPMC formulation by LC-MS/MS analysis; assay type: ADME, organism-based; design: route oral, dose 1000 mg/kg, time <=24; details: in vivo
[17] = Cmax in Sprague-Dawley rat brain at 3 mg/kg, po after 2 hrs by LC-MS/MS analysis; assay type: ADME, organism-based; design: route oral, dose 3 mg/kg, time 2 hrs
In short: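 Oral dose of 3 mg/kg in 20% HP-β-CD to rats. Brain concentration was measured alongside ex vivo GluN2B occupancy over a 6 h time course (0.5, 2 and 6 h), n=2.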

[18] = Tmax in Sprague-Dawley rat at 250 mg/kg, po administered via gavage after 24 hrs using nanosuspension formulation by LC-MS/MS analysis; assay type: ADME, organism-based; details: in vivo
In short: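 Single oral gavage of a nanosuspension (API:polymer 4:1), diluted with vehicle on the dosing day, at 100, 250 or 500 mg/kg to male Sprague Dawley rats, 3 per dose. Plasma was sampled from 0.5 to 24 h.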

[19] = Oral bioavailability in Sprague-Dawley rat at 2.5 mg/kg using 1:1 PEG-400/water formulation by LC-MS/MS analysis; assay type: ADME, organism-based; details: in vivo
In short: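 Rats dosed 0.5 mg/kg i.v. and 2.5 mg/kg p.o., n=3 ± SD. Default vehicle is 20% HP-β-CD; one PK set used 1:1 PEG400/water and another 30% SBE-β-CD.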

- Vd [1]: 3.2 L/kg
- fraction unbound at 6 h, 0.5 µM [2]: 0.053
- half-life [3]: 0.7 h
- Cmax [4]: 7010 ng/mL
- clearance [5]: 30 mL/min/kg
- Tmax [6]: 2.7 h
- half-life [7]: 2.2 h
- IC50 (Cytochrome P450 2C8): > 50000 nM
- solubility [8]: < 1000 µg/mL
- Tmax [9]: 1.3 h
- Vd [10]: 1.9 L/kg
- IC50 [11]: 31 nM
- Ratio [12]: 9
- concentration at 2 h [13]: 6.9 ng/mL
- Tmax [14]: 0.3 h
- AUC(0-t) [15]: 51900 ng·h/mL
- AUC(0-t) [16]: 22300 ng·h/mL
- Cmax [17]: 765 ng/g
- Tmax [18]: 2.7 h
- bioavailability [19]: 132%
Compound: Cn1c(=O)n(CC(=O)N2CCC2)c2cc(-c3ccc(C(F)(F)F)s3)cnc21
